Data as given in ChEMBL document CHEMBL3414472, “Synthesis, SAR, and series evolution of novel oxadiazole-containing 5-lipoxygenase activating protein inhibitors: discovery of 2-[4-(3-{(r)-1-[4-(2-amino-pyrimidin-5-yl)-phenyl]-1-cyclopropyl-ethyl}-[1,2,4]oxadiazol-5-yl)-pyrazol-1-yl]-N,N-dimethyl-acetamide (BI 665915)” (J Med Chem, 2015).
In brackets after ≈: the same amount, converted by molar mass.

Key:
[1] = target: T1, Arachidonate 5-lipoxygenase-activating protein (Homo sapiens, UniProt P20292); test: Inhibition of FLAP in calcimycin-stimulated human whole blood assessed as inhibition of LTB4 synthesis preincubated for 15 mins followed by calcimycin stimulation measured after 30 mins
T1 sequence (P20292 whole entry): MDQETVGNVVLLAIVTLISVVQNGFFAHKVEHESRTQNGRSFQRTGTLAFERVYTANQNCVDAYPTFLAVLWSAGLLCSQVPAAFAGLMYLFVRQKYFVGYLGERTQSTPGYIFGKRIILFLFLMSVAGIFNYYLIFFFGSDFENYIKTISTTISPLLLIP
How it was run: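 Heparinized human volunteer blood preincubated with compound 15 min at 37 °C, 5 % CO2; calcimycin 100 µM final, 30 min at 37 °C; spun 2000 rpm 5 min at 4 °C. Supernatant LTB4 measured by HTRF competition (LTB4-XL665 plus anti-LTB4 cryptate, 2 h room temperature). Geometric mean (n ≥ 3) of duplicate 10-point curves.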

[2] = Aqueous equilibrium solubility of the compound in crystalline form in citric acid/disodium phosphate buffer at pH 6.8 after 24 hrs of rotation by HPLC analysis; type: physicochemical
How it was run: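 Saturated solution of crystalline material in citric acid/disodium phosphate buffer pH 6.8 rotated 24 h; after centrifugation and filtration, dissolved concentration measured by HPLC.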

Cytochrome P450 3A4 [3] = target: T2, Cytochrome P450 3A4 (Homo sapiens, UniProt P08684); test: Inhibition of CYP3A4 in human liver microsomes using midazolam as substrate at 30 uM preincubated for 10 mins followed by NADPH addition measured after 6 mins; type: ADME; details: 0.1 h
Cytochrome P450 2D6 [4] = target: T3, Cytochrome P450 2D6 (Homo sapiens, UniProt P10635); test: Inhibition of CYP2D6 in human liver microsomes using dextromethorphan as substrate preincubated for 10 mins followed by NADPH addition measured after 6 mins; type: ADME
How it was run: (§1)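 Human liver microsomes (0.05 mg/mL protein) with cocktail substrates: 4 µM diclofenac (2C9), 3 µM dextromethorphan (2D6), 2.5 µM midazolam (3A4). Compound in 0.1 M potassium phosphate pH 7.4 preincubated 10 min at 37 °C; NADPH added, reaction 6 min at 37 °C.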

Cytochrome P450 2C9 [5] = target: T4, Cytochrome P450 2C9 (Homo sapiens, UniProt P11712); test: Inhibition of CYP2C9 in human liver microsomes using dichlofenac as substrate preincubated for 10 mins followed by NADPH addition measured after 6 mins; type: ADME; how it was run: as §1
Cytochrome P450 2C9 [6] = target: T4, Cytochrome P450 2C9; test: Inhibition of CYP2C9 in human liver microsomes using dichlofenac as substrate at 30 uM preincubated for 10 mins followed by NADPH addition measured after 6 mins; type: ADME; details: 0.1 h
Cytochrome P450 2D6 [7] = target: T3, Cytochrome P450 2D6; test: Inhibition of CYP2D6 in human liver microsomes using dextromethorphan as substrate at 30 uM preincubated for 10 mins followed by NADPH addition measured after 6 mins; type: ADME; details: 0.1 h
[8] = target: T1, Arachidonate 5-lipoxygenase-activating protein; test: Displacement of [125I]-L-691831 from human FLAP expressed in insect SF9 cell membranes after 2 hrs by Topcount analysis
[9] = Metabolic stability in human liver microsomes at 1 uM preincubated for 10 mins followed by NADPH addition measured over 60 mins by LC/MS analysis relative to hepatic blood flow; type: ADME; details: read-out: Stability
How it was run: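 Human liver microsomes (1 mg/mL protein) with test compound at 1 µM, preincubated 10 min at 37 °C before adding NADPH. Remaining compound followed over a 0–60 min time course, as duplicate 8-timepoint curves. The slope of ln(% remaining) against time gives clearance, expressed as percent of hepatic blood flow.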

Cytochrome P450 3A4 [10] = target: T2, Cytochrome P450 3A4; test: Inhibition of CYP3A4 in human liver microsomes using midazolam as substrate preincubated for 10 mins followed by NADPH addition measured after 6 mins; type: ADME; how it was run: as §1
hERG (KCNH2) = hERG (KCNH2) (Homo sapiens, UniProt Q12809); test: Inhibition of human ERG expressed in HEK293 cells assessed as change in tail current at 11 uM by manual patch clamp assay relative to control; type: cell-based; details: HEK293 cells that express hERG
How it was run: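 Whole-cell manual patch clamp on HEK293 cells stably expressing human ERG, at room temperature (20-22 °C) in a perfusion chamber. Change in hERG tail current amplitude during the hyperpolarizing step measured with escalating compound concentrations.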

[11] = target: T5, Arachidonate 5-lipoxygenase-activating protein (Mus musculus, UniProt P30355); test: Inhibition of FLAP in calcimycin-stimulated mouse whole blood assessed as inhibition of LTB4 synthesis preincubated for 15 mins followed by calcimycin stimulation measured after 30 mins
T5 sequence (P30355 whole entry): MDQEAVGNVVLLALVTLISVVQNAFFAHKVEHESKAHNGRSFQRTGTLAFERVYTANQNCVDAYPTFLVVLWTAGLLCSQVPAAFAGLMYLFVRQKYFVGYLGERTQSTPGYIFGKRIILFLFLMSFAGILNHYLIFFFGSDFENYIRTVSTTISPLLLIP
How it was run: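 Mouse whole blood run by the same protocol as the human whole blood LTB4 assay (compound 15 min at 37 °C, 100 µM final calcimycin 30 min, HTRF LTB4 read-out). Geometric mean (n ≥ 3) of duplicate 8-point curves.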

T2 sequence (P08684 whole entry): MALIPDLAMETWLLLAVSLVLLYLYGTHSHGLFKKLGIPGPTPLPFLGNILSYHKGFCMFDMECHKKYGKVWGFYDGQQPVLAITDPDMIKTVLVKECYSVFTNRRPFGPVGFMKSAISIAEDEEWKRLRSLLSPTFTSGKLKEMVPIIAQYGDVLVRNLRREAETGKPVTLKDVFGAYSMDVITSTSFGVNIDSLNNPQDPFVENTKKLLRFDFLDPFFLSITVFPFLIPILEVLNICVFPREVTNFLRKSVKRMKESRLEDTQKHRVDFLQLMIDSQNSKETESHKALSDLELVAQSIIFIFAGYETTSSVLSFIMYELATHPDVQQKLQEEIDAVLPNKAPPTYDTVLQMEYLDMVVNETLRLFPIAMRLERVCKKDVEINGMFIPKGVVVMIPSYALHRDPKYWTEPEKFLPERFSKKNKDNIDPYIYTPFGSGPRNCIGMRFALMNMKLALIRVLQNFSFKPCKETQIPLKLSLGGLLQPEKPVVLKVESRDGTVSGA
T3 sequence (P10635 whole entry): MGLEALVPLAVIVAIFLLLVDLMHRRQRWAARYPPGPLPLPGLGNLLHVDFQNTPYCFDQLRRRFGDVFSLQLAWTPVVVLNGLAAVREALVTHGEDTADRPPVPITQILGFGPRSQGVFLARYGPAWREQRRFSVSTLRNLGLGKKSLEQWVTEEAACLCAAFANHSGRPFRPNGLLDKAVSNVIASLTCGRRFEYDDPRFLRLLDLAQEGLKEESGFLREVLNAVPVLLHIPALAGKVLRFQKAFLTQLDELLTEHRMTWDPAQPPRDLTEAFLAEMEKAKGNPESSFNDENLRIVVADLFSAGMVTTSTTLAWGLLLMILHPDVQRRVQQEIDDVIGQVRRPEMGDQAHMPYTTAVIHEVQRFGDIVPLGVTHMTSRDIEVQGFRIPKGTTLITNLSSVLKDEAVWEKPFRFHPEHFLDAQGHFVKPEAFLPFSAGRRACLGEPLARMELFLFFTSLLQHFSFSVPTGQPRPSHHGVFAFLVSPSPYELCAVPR
hERG (KCNH2), sequence (Q12809 whole entry, the tested form may be a part): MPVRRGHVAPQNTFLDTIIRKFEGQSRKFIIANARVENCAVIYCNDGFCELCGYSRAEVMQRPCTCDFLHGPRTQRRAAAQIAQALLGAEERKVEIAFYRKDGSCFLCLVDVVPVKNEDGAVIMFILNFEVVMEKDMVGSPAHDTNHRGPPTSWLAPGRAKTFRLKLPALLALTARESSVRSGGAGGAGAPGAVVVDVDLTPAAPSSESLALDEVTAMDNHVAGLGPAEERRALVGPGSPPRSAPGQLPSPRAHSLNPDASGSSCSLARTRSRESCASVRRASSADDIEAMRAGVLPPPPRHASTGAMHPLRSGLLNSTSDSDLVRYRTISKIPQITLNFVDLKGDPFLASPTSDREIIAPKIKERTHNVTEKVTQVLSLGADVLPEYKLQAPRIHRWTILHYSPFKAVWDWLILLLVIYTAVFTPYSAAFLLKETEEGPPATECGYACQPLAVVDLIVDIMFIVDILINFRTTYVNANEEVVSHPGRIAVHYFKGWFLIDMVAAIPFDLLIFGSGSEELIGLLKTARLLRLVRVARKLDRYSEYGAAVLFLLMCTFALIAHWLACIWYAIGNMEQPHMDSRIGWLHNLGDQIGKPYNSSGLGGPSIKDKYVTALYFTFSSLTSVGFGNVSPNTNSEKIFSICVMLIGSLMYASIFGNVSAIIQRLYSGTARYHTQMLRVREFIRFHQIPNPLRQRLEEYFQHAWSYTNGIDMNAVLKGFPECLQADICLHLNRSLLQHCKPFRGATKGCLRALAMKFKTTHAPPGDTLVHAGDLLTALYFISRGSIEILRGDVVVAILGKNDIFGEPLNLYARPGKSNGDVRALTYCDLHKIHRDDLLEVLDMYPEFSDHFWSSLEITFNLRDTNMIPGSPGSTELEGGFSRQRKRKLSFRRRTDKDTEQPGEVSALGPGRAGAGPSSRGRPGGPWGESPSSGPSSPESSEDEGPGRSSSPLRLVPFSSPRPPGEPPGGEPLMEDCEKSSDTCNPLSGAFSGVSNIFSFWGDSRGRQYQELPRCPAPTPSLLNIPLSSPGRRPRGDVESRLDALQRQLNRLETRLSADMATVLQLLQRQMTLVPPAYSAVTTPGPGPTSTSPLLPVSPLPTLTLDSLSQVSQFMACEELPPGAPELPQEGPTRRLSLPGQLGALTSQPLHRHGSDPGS
T4 sequence (P11712 whole entry): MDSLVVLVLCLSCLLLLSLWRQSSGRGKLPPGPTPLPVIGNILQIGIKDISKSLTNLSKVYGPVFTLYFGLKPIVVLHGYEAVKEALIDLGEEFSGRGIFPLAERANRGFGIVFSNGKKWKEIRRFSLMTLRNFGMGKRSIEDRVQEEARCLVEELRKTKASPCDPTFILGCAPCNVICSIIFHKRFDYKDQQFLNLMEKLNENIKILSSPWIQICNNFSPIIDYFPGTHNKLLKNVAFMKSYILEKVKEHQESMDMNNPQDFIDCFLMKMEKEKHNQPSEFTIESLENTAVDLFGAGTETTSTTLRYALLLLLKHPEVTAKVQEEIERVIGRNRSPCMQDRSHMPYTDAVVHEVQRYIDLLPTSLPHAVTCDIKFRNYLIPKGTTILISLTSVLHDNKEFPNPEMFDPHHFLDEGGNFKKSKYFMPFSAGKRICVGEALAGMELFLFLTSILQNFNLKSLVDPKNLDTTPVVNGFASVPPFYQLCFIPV

SMILES	IC50 [1]	further results
Nc1ncc(-c2ccc(C3(c4noc(-c5cscn5)n4)CCC3)cc2)cn1	200 nM	
CC(C)[C@](C)(c1ccc(-c2cnc(N)nc2)cc1)c1noc(-c2cnn(C)c2)n1	33 nM	
CCNc1ncc(-c2ccc(C(C)(c3noc(-c4cnn(CC(=O)N(C)C)c4)n3)C3CC3)cc2)cn1 (racemic)	1000 nM	
Cn1cc(-c2nc(C3(c4ccc(-c5cnc(N)nc5)cc4)CC(C)(C)C3)no2)cn1	1500 nM	
CN(C)CCn1cc(-c2nc(C3(c4ccc(-c5cnc(N)nc5)cc4)CCC3)no2)cn1	47 nM	solubility thermodynamic at 24 h [2]: 270 µg/mL (≈ 627 µM); inhibition (INH) (Cytochrome P450 3A4 [3]): Not Active; IC50 (Cytochrome P450 2D6 [4]): 10000 nM; IC50 (Cytochrome P450 2C9 [5]): 7000 nM
Cn1cc(-c2nc([C@@](C)(c3ccc(-c4cnc(N)nc4)cc3)C3CCC3)no2)cn1	91 nM	
Nc1ncc(-c2ccc(C3(c4noc(-c5cncnc5)n4)CCC3)cc2)cn1	340 nM	
Nc1ncc(-c2ccc(C3(c4noc(-c5ccncn5)n4)CCC3)cc2)cn1	820 nM	
Cn1cc(-c2nc([C@](C)(c3ccc(-c4cnc(N)nc4)cc3)C3CC3)no2)cn1	350 nM	
Nc1ncc(-c2ccc(C3(c4noc(-c5cccnc5)n4)CCC3)cc2)cn1	250 nM	
CC(C)C(c1ccc(-c2cnc(N)nc2)cc1)c1noc(-c2cnn(C)c2)n1 (racemic)	190 nM	
Nc1ncc(-c2ccc(C3(c4noc(-c5ccccc5)n4)CCC3)cc2)cn1	470 nM	
CS(=O)(=O)Nc1nc(C2(c3ccc(-c4cnc(N)nc4)cc3)CCC2)no1	> 5000 nM	
CN(C)C(=O)Cn1cc(-c2nc(C3(c4ccc(-c5cnc(N)nc5)cc4)CCC3)no2)cn1	81 nM	inhibition (INH) (Cytochrome P450 2C9 [6]): Not Active; solubility thermodynamic at 24 h [2]: 20 µg/mL (≈ 45 µM); inhibition (INH) (Cytochrome P450 2D6 [7]): Not Active; IC50 [8]: 3.6 nM
CC(C)C(C)(c1ccc(-c2cnc(N)nc2)cc1)c1noc(-c2cnn(C)c2)n1 (racemic)	46 nM	
Cn1cc(-c2nc([C@@](C)(c3ccc(-c4cnc(N)nc4)cc3)C3CC3)no2)cn1	15 nM	
Nc1ncc(-c2ccc(C3(c4noc(-c5cnn(CC(=O)O)c5)n4)CCC3)cc2)cn1	> 5000 nM	IC50 [8]: 18 nM
CN(C)C(=O)Cn1cc(-c2nc([C@@](C)(c3ccc(-c4cnc(N)cn4)cc3)C3CC3)no2)cn1	73 nM	
NCCn1cc(-c2nc(C3(c4ccc(-c5cnc(N)nc5)cc4)CCC3)no2)cn1	240 nM	
CN(C)CCn1cc(-c2nc([C@@](C)(c3ccc(-c4cnc(N)nc4)cc3)C3CC3)no2)cn1	14 nM	hepatic extraction ratio at 1 h, 1 µM [9]: 0.4; solubility thermodynamic at 24 h [2]: > 1100 µg/mL; IC50 (Cytochrome P450 3A4 [10]): > 30000 nM; inhibition at 11 µM (hERG (KCNH2)): 31%; IC50 (Cytochrome P450 2D6 [4]): 10000 nM; IC50 (Cytochrome P450 2C9 [5]): > 30000 nM
Nc1ncc(-c2ccc(C3(c4noc(-c5cccnn5)n4)CCC3)cc2)cn1	400 nM	
Cn1cc(-c2nc(C3(c4ccc(-c5cnc(N)nc5)cc4)CC3)no2)cn1	2200 nM	

SMILES	IC50 [1]	further results
Cn1cc(-c2nc(Cc3ccc(-c4cnc(N)nc4)cc3)no2)cn1	> 5000 nM	IC50 [8]: > 1000 nM
Nc1ncc(-c2ccc(C3(c4noc(-c5cocn5)n4)CCC3)cc2)cn1	310 nM	
CCNc1nc(C2(c3ccc(-c4cnc(N)nc4)cc3)CCC2)no1	460 nM	
Nc1ncc(-c2ccc(C3(c4noc(-c5c[nH]nn5)n4)CCC3)cc2)cn1	2100 nM	
CC(C)[C@@](C)(c1ccc(-c2cnc(N)nc2)cc1)c1noc(-c2cnn(C)c2)n1	360 nM	
Nc1ncc(-c2ccc(C3(c4noc(-c5cnccn5)n4)CCC3)cc2)cn1	360 nM	
CC(C)Nc1ncc(-c2ccc([C@](C)(c3noc(-c4cnn(CC(=O)N(C)C)c4)n3)C3CC3)cc2)cn1	> 50000 nM	IC50 [8]: > 1000 nM
Nc1ncc(-c2ccc(C3(c4noc(-c5nc[nH]n5)n4)CCC3)cc2)cn1	2700 nM	
Nc1ncc(-c2ccc(C3(c4noc(-c5cn[nH]c5)n4)CCC3)cc2)cn1	110 nM	solubility thermodynamic at 24 h [2]: 0.4 µg/mL (≈ 1.11 µM)
Cn1cc(-c2nc(C(C)(C)c3ccc(-c4cnc(N)nc4)cc3)no2)cn1	93 nM	
COCCn1cc(-c2nc(C3(c4ccc(-c5cnc(N)nc5)cc4)CCC3)no2)cn1		solubility thermodynamic at 24 h [2]: 9.3 µg/mL (≈ 22.3 µM)
Nc1ncc(-c2ccc(C3(c4noc(-c5ccnnc5)n4)CCC3)cc2)cn1	240 nM	
Nc1ncc(-c2ccc(C3(c4noc(-c5cc[nH]n5)n4)CCC3)cc2)cn1	160 nM	
Cn1cc(-c2nc(C3(c4ccc(-c5cnc(N)nc5)cc4)CCC3)no2)cn1		solubility thermodynamic at 24 h [2]: 0.03 µg/mL (≈ 0.0803 µM)
CN(C)C(=O)Cn1cc(-c2nc([C@@](C)(c3ccc(-c4ccc(N)nc4)cc3)C3CC3)no2)cn1	66 nM	
CNc1ncc(-c2ccc([C@](C)(c3noc(-c4cnn(CC(=O)N(C)C)c4)n3)C3CC3)cc2)cn1	30 nM	IC50 [8]: 2.9 nM
CC(C)(O)Cn1cc(-c2nc(C3(c4ccc(-c5cnc(N)nc5)cc4)CCC3)no2)cn1		solubility thermodynamic at 24 h [2]: 3.1 µg/mL (≈ 7.18 µM); IC50 (Cytochrome P450 3A4 [10]): > 30000 nM; inhibition at 11 µM (hERG (KCNH2)): 51%; IC50 (Cytochrome P450 2D6 [4]): 3000 nM; IC50 (Cytochrome P450 2C9 [5]): 6000 nM
Nc1ncc(-c2ccc(C3(c4noc(-c5c[nH]cn5)n4)CCC3)cc2)cn1	270 nM	
Nc1ncc(-c2ccc(C3(c4noc(-c5ccc[nH]c5=O)n4)CCC3)cc2)cn1	> 5000 nM	
Cn1cc(-c2nc([C@](C)(c3ccc(-c4cnc(N)nc4)cc3)C3CCC3)no2)cn1	3200 nM	
CC(C)(O)Cn1cc(-c2nc([C@@](C)(c3ccc(-c4cnc(N)nc4)cc3)C3CC3)no2)cn1	20 nM	hepatic extraction ratio at 1 h, 1 µM [9]: 0.24; solubility thermodynamic at 24 h [2]: 32 µg/mL (≈ 71.8 µM); IC50 (Cytochrome P450 3A4 [10]): > 30000 nM; IC50 [8]: 2.1 nM; inhibition at 11 µM (hERG (KCNH2)): 16%; IC50 (Cytochrome P450 2D6 [4]): > 30000 nM; IC50 (Cytochrome P450 2C9 [5]): 4000 nM; IC50 [11]: 1500 nM
